Laboratory results reported in ChEMBL document CHEMBL1157684, “2-Thienyl-4-furyl-6-aryl pyridine derivatives: synthesis, topoisomerase I and II inhibitory activity, cytotoxicity, and structure-activity relationship study” (Bioorg Med Chem, 2010).
Active and inactive are the calls of the source. The calls are words filed in the database; no cut-off is given here.

Columns and labels:
[1] = target: T1, DNA topoisomerase 1 (Homo sapiens) (UniProt P11387); test: Inhibition of human recombinant DNA topoisomerase 1-mediated relaxation of supercoiled pBR322 DNA at 100 uM after 30 mins by agarose gel electrophoresis
T1 sequence (whole entry): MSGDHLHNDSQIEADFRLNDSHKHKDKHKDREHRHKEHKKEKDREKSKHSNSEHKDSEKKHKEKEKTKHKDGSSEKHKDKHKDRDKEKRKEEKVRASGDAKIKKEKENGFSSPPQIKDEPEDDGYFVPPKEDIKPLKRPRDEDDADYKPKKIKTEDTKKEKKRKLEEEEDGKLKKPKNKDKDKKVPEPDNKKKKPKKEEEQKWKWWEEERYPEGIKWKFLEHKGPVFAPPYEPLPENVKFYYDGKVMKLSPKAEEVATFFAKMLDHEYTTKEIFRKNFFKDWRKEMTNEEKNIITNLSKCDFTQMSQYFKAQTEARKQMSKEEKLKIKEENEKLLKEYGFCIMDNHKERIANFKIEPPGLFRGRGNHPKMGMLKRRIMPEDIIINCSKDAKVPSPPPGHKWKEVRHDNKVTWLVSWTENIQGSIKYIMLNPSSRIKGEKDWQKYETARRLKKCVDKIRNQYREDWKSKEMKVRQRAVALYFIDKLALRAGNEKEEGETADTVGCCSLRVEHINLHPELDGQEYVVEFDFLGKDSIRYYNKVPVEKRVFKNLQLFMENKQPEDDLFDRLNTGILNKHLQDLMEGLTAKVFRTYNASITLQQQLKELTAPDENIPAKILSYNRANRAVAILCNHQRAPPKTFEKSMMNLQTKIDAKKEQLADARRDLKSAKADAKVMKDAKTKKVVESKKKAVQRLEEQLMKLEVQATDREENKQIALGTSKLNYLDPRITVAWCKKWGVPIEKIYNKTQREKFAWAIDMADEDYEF
Procedure, shortened: (§1)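 Recombinant human topo I (0.4 units) with 100 ng supercoiled pBR322, 30 min at 37 °C in 10 mM Tris–HCl pH 7.9, 150 mM NaCl, 0.1% BSA, 1 mM spermidine, 5% glycerol. Compounds from 20 mM DMSO stock. Products run on 1% agarose in TAE, 15 V for 7 h, ethidium-stained, bands quantified under UV.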

[2] = target: T1, DNA topoisomerase 1 (Homo sapiens); test: Inhibition of human recombinant DNA topoisomerase 1-mediated relaxation of supercoiled pBR322 DNA at 20 uM after 30 mins by agarose gel electrophoresis; procedure, shortened: as §1
[3] = target: DNA topoisomerase 2-alpha (Homo sapiens) (UniProt P11388); test: Inhibition of human DNA topoisomerase 2alpha-mediated relaxation of supercoiled pBR322 DNA at 100 uM after 30 mins by agarose gel electrophoresis
Procedure, shortened: (§2)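 Human topo IIα (1 unit) with 200 ng supercoiled pBR322, 30 min at 30 °C in 10 mM Tris–HCl pH 7.9, 50 mM NaCl, 50 mM KCl, 5 mM MgCl2, 1 mM EDTA, 1 mM ATP plus BSA. Products run on 1% agarose in TAE at 25 V for 4 h, ethidium-stained, supercoiled DNA quantified under UV.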

[4] = target: DNA topoisomerase 2-alpha (Homo sapiens) (UniProt P11388); test: Inhibition of human DNA topoisomerase 2alpha-mediated relaxation of supercoiled pBR322 DNA at 20 uM after 30 mins by agarose gel electrophoresis; procedure, shortened: as §2
[5] = system: MCF7; test: Cytotoxicity against human MCF7 cells after 4 days by ELISA reader assay; type: functional, cell-based; settings: MCF7, 96 h
Procedure, shortened: (§3)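 Cells grown per supplier, seeded at 2–4 × 10⁴ per well, left overnight in medium with 10% FBS at 37 °C under 5% CO₂, then exposed to compounds. WST (cell counting kit-8) reagent added for a further 4 h, absorbance read at 450 nm. IC50 from four-parameter logistic fit; mean ± S.D. of three experiments, each in triplicate.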

[6] = system: DU-145; test: Cytotoxicity against human DU145 cells after 4 days by ELISA reader assay; type: functional, cell-based; settings: DU-145, 96 h; procedure, shortened: as §3
[7] = system: HCT-15; test: Cytotoxicity against human HCT15 cells after 4 days by ELISA reader assay; type: functional, cell-based; settings: HCT-15, 96 h; procedure, shortened: as §3
[8] = system: K562; test: Cytotoxicity against human K562 cells after 4 days by ELISA reader assay; type: functional, cell-based; settings: K562, 96 h; procedure, shortened: as §3
[9] = system: HeLa; test: Cytotoxicity against human HeLa cells after 4 days by ELISA reader assay; type: functional, cell-based; settings: 96 h; procedure, shortened: as §3

DNA topoisomerase 2-alpha (Homo sapiens), sequence (P11388 whole entry): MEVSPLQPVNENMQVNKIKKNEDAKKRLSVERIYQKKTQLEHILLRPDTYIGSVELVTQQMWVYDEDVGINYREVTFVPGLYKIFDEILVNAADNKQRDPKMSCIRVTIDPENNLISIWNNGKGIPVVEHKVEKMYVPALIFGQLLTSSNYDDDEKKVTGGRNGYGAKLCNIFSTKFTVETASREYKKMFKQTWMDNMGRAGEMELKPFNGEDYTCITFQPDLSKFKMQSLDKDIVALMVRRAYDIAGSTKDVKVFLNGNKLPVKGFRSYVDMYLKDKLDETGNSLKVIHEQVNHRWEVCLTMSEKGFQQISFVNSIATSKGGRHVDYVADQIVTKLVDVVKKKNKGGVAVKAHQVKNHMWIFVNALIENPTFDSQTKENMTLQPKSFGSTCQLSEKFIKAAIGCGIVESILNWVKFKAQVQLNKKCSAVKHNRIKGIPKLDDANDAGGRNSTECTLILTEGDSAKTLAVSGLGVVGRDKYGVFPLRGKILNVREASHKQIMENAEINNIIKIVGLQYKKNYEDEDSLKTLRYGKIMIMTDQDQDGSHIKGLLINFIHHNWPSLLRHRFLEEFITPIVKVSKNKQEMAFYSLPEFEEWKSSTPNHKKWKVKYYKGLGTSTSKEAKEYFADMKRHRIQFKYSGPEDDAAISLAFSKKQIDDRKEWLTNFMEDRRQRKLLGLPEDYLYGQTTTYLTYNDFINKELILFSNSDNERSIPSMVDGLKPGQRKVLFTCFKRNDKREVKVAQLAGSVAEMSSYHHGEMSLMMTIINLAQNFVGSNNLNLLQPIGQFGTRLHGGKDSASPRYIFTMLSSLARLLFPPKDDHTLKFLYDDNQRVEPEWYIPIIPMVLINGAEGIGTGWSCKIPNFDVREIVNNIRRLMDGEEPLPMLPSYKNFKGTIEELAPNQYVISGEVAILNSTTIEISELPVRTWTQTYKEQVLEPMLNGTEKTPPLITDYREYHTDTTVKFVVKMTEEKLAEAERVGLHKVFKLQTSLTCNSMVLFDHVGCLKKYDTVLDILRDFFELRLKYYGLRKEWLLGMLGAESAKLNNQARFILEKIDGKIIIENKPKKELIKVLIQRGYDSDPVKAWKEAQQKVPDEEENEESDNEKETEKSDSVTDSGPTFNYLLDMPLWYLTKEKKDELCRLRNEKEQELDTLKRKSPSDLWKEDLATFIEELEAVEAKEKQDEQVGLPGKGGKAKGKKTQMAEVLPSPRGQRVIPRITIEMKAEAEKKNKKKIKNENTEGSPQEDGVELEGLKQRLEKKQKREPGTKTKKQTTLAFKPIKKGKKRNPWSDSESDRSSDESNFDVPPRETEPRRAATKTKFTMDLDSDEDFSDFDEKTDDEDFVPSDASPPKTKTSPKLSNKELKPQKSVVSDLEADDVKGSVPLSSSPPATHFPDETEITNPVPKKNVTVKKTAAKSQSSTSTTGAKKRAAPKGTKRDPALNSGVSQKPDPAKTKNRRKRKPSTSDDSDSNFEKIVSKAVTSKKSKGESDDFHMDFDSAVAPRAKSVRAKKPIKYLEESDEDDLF

Row | inhibition [1] | inhibition [2] | inhibition [3] | inhibition [4] | Compound | IC50 [5] | IC50 [6] | IC50 [7] | IC50 [8] | IC50 [9]
1 | 2.3% | inactive | 62.7% | 56.9% | Clc1ccc(-c2cc(-c3ccoc3)cc(-c3ccc(Cl)s3)n2)cc1 | 2.6 µM | 29.5 µM | 0.64 µM | 19.6 µM | 16.5 µM
2 | 3.1% | inactive | 49.6% | 38.9% | Clc1ccc(-c2cc(-c3ccoc3)cc(-c3ccccn3)n2)s1 | 3.36 µM | 20.5 µM | 1.27 µM | 20 µM | 21.6 µM
